By Ki is commonly meant a dissociation constant, usually derived from enzyme kinetics or from competition with a known ligand. What is called inhibition is the relative decrease from the control value, in per cent. As a reminder, the EC50 is the concentration giving half of the maximal effect. As a reminder, the IC50 is the concentration needed to halve the response being measured. Low values mean greater potency, high ones weaker potency.

The source made the active and inactive calls. No cut-off for these calls is given here.

Data set [1] in a line: Inhibition of Dengue virus NS2B-NS3 protease expressed in Escherichia coli BL 21 (DE3) using Abz-Nle-Lys-Arg-Arg-Ser-3-(NO2)Tyr as substrate assessed as enzyme-inhibitor complex by Cornish-Bowden plot analysis. The note with it: in the assay text read “Dixon plot” for “Cornish-Bowden plot”. The gist of the method: (§1)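 DEN2 NS2B–NS3 FRET assay run at inhibitor 0–6 μM (prior-series compounds 5–50 μM) and substrate 50, 100, 150 and 200 μM, in triplicate, with inner-filter correction. Ki from Dixon plots (1/v vs [I]) and Ki′ from Cornish-Bowden plots (S/v vs [I]). Inhibition mode assigned from these plots.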

Data set [2] has as its system Dengue virus. Kind of data set: Inhibition of Dengue virus NS2B-NS3 protease expressed in Escherichia coli BL 21 (DE3) using Abz-Nle-Lys-Arg-Arg-Ser-3-(NO2)Tyr as substrate at 50 uM after 15 mins.
Data set [3] can be described thus: Solubility of the compound in PBS buffer. The data set is classed as physicochemical.
Data set [4] relates to dengue virus type 2. Kind of data set: Antiviral activity against Dengue virus 2 infected in human Huh-7 cells assessed as inhibition of viral replication after 48 hrs by luciferase reporter gene assay. The data set is classed as functional, organism-based. The following applies: Huh-7, 48 h. The gist of the method:
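Huh-7 cells seeded 5000/well, incubated overnight at 37 °C, then given compound (1.56–50 μM final, 2-fold series in DMEM with 10% FCS). Dengue 2 renilla luciferase reporter virus (MOI 10) added 4 h later. After 48 h at 37 °C, cells lysed and renilla luminescence read with coelenterazine. At least four wells per concentration, expressed relative to DMSO control. EC50 by nonlinear regression.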

In data set [5] the test system is Huh-7. Kind of data set: Cytotoxicity against human HuH7 cells at <50 uM after 48 hrs by firefly reporter assay. The data set is classed as cell-based. The note with it: huh-7, 48 h. The gist of the method: (§2)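 Uninfected Huh-7 cells stably expressing firefly luciferase, seeded 5000/well and incubated overnight at 37 °C. Compound added at 1.56–50 μM, plus 100, 200 and 400 μM, then incubated as for infected cells (further 48 h after the 4 h point). Firefly luminescence read with 70 μM luciferin and 2 mM ATP. Mean of three wells as percent of DMSO control.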

A further data set concerns West Nile virus. Kind of data set: Inhibition of West Nile virus NS2B-NS3 protease expressed in Escherichia coli BL 21 (DE3) using Abz-Gly-Leu-Lys-Arg-Gly-Gly-3-(NO2)Tyr as substrate at 50 uM after 15 mins.
Data set [6] in a line: Inhibition of Dengue virus NS2B-NS3 protease expressed in Escherichia coli BL 21 (DE3) using Abz-Nle-Lys-Arg-Arg-Ser-3-(NO2)Tyr as substrate assessed as enzyme-substrate-inhibitor complex by Cornish-Bowden plot analysis. In short, it runs like this:
as §1

A short description of data set [7]: Inhibition of Dengue virus NS2B-NS3 protease expressed in Escherichia coli BL 21 (DE3) using Abz-Nle-Lys-Arg-Arg-Ser-3-(NO2)Tyr as substrate after 15 mins.
The target of data set [8] is Prothrombin (Homo sapiens) (UniProt P00734). Kind of data set: Inhibition of thrombin (unknown origin) using Boc-Val-Pro-Arg-AMC as substrate at 25 uM after 10 mins by continuous fluorimetric assay. The gist of the method: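 Thrombin (10 nM) preincubated 15 min with inhibitor (25 μM final) in 50 mM Tris-HCl pH 7.5, 150 mM NaCl, 0.05% Tween 20. Boc-Val-Pro-Arg-AMC then added to 50 μM (Km 16 μM). Fluorescence (ex 355 nm, em 460 nm) followed for 10 min as slope. Triplicate; percent inhibition versus no-inhibitor control.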

The test system of data set [9] is Dengue virus. As to the kind of experiment: Mixed type inhibition of Dengue virus NS2B-NS3 protease expressed in Escherichia coli BL 21 (DE3) using Abz-Nle-Lys-Arg-Arg-Ser-3-(NO2)Tyr as substrate by Cornish-Bowden plot analysis. In short, it runs like this:
as §1

Data set [10] relates to Dengue virus. Kind of data set: Mixed/noncompetitive type inhibition of Dengue virus NS2B-NS3 protease expressed in Escherichia coli BL 21 (DE3) using Abz-Nle-Lys-Arg-Arg-Ser-3-(NO2)Tyr as substrate by Cornish-Bowden plot analysis. In short, it runs like this:
as §1

The nature of data set [11]: Permeability of the compound by PAMPA. The data set is classed as ADME. The following applies: read-out: permeability. In short, it runs like this: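 PAMPA with precoated trilayer lipid/oil/lipid membranes, donor wells holding 200 μM compound in PBS pH 7.4 (2% DMSO final), in triplicate. Incubated 5 h at room temperature. Donor and acceptor concentrations determined by UV plate reader or HPLC-UV against calibration curves. Pe and mass retention R calculated.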
(PAMPA measures passive passage across an artificial lipid membrane.)

The subject of data set [12] is Huh-7. Kind of data set: Cytotoxicity against human HuH7 cells at >100 uM after 48 hrs by firefly reporter assay. The class given is cell-based. The following applies: huh-7, 48 h. The gist of the method:
as §2
For orientation: Reporter assays use an easily measured gene product as a stand-in for the process of interest.

In data set [13] the test system is dengue virus type 2. Kind of data set: Antiviral activity against Dengue virus 2 infected in human Huh-7 cells assessed as inhibition of virus-induced plaque formation at 50 uM after 48. The data set is classed as functional, organism-based. In short, it runs like this: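 Huh-7 cells seeded in 12-well plates and pretreated with compound (50 μM) for 4 h. Infected for 1 h with dengue reporter virus (MOI 5) in the presence of compound, then medium replaced with compound-containing DMEM. Supernatant harvested at 48 h and filtered. Titer determined by plaque assay on Vero cells. Mean ± SD of three independent experiments.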

Data set [14] deals with Dengue virus. As to the kind of experiment: Competitive inhibition of Dengue virus NS2B-NS3 protease expressed in Escherichia coli BL 21 (DE3) using Abz-Nle-Lys-Arg-Arg-Ser-3-(NO2)Tyr as substrate by Cornish-Bowden plot analysis. In short, it runs like this: as §1
Data set [15] has as its system Dengue virus. Kind of data set: Displacement of aprotinin from Dengue virus NS2B-NS3 protease expressed in Escherichia coli BL 21 (DE3) by tryptophan fluorescence quenching assay. The gist of the method:
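Tryptophan quenching assay: DEN protease (4 μM) incubated with inhibitor at 0–50 μM, and also with inhibitor (50 μM) plus aprotinin (10 μM). Enzyme and aprotinin autofluorescence measured as negative control. Fluorescence read at ex 280 nm, em 330 nm; triplicate.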

The test system of data set [16] is Dengue virus. As to the kind of experiment: Uncompetitive inhibition of Dengue virus NS2B-NS3 protease expressed in Escherichia coli BL 21 (DE3) using Abz-Nle-Lys-Arg-Arg-Ser-3-(NO2)Tyr as substrate by Cornish-Bowden plot analysis. In short, it runs like this:
as §1

For data set [17], the system named is Huh-7. As to the kind of experiment: Cytotoxicity against human HuH7 cells at 50 uM after 48 hrs by firefly reporter assay. The data set is classed as cell-based. The following applies: huh-7, 48 h. The gist of the method:
as §2

`CCCC[C@H](NC(=O)[C@H](CCCCN)NC(=O)[C@H](CCCNC(=N)N)NC(=O)c1ccc(/C=C2\SC(=S)N(CCc3ccccc3)C2=O)cc1)C(N)=O`: the Ki in data set [1] came out at 13.6 µM; in data set [6], 5.1 µM. The inhibition in the data set with Dengue virus [2] came out at 99.6%; in the data set on West Nile virus it was 98.3%; in [8] it was 6.2%. Also, in [3], the solubility result is on record as “Insoluble”. For the same molecule, the half-maximal effective concentration (EC50) in the data set on dengue virus type 2 [4] was found to be 25.6 µM. In addition, the Activity result in the data set on Huh-7 [5] is listed as “Non-toxic”. This molecule returned a concentration for half-maximal inhibition (IC50) in data set [7] of 7.7 µM. Further, the inhibition result with Dengue virus [9] was “Active”.

For `CCCC[C@H](NC(=O)[C@H](CCCCN)NC(=O)[C@H](CCCNC(=N)N)NC(=O)c1ccc(/C=C2\SC(=S)N(Cc3ccccc3)C2=O)cc1)C(N)=O`, in the data set with Dengue virus [10], the inhibition entry is “Active”. The Ki in data set [1] turned out to be 8.8 µM; in data set [6], 5.5 µM. Also, the figures for the inhibition (with Dengue virus [2]; in the data set on West Nile virus; in [8]) were 99.3%, 92.4% and 13.1%, respectively. The molecule also showed an IC50 in data set [7] of 10.9 µM.

`CCCC[C@H](NC(=O)[C@H](CCCCN)NC(=O)[C@H](CCCNC(=N)N)NC(=O)c1ccc(/C=C2\SC(=S)N(Cc3ccc(OC)cc3)C2=O)cc1)C(N)=O`: the inhibition entry in the data set on Dengue virus [10] was “Active”. Besides, the inhibition constant Ki came out at 7.8 µM in [1] and 8.3 µM in data set [6]. Also, the inhibition was found to be 99.6% with Dengue virus [2], 99% in the data set on West Nile virus and 15% in data set [8]. In the data set on dengue virus type 2 [4], the EC50 turned out to be 37.3 µM. The IC50 in [7] was determined as 7.9 µM. In data set [11], the Papp came to 0.6 ×10⁻⁶ cm/s.

Turning to `CCCC[C@H](NC(=O)[C@H](CCCCN)NC(=O)[C@H](CCCNC(=N)N)NC(=O)c1ccc(/C=C2\SC(=S)N(Cc3ccc(C)cc3)C2=O)cc1)C(N)=O`, the inhibition entry in the data set on Dengue virus [10] was “Active”. Besides, the values for the Ki in data set [1] and in data set [6] were 6.2 µM and 7.6 µM, respectively. Besides, the inhibition stood at 99.1% in the data set on Dengue virus [2], 96.3% in the data set on West Nile virus and 10.9% in data set [8]. Besides, half-maximal inhibition in data set [7] (IC50) was put at 7.5 µM.

On to `CCCC[C@H](NC(=O)[C@H](CCCCN)NC(=O)[C@H](CCCNC(=N)N)NC(=O)c1ccc(/C=C2\SC(=S)N(C3CCCCC3)C2=O)cc1)C(N)=O`, for which the Ki came to 9.3 µM in data set [1] and 4.4 µM in data set [6]. The inhibition in the data set on Dengue virus [2] came out at 99.2%; in the data set on West Nile virus it was 96.9%; in [8], 14.2%. Further, the EC50 in the data set on dengue virus type 2 [4] worked out at 16.7 µM. For the same molecule, the Activity result is on record as “Non-toxic” with Huh-7 [5] and “Toxic” in the data set on Huh-7 [12]. Also, the inhibition result in the data set with dengue virus type 2 [13] and with Dengue virus [9] was “Active” throughout. This molecule displayed an IC50 in data set [7] of 6.1 µM. In addition, the Papp in data set [11] came out at 1.82 ×10⁻⁶ cm/s.

`CCCC[C@H](NC(=O)[C@H](CCCCN)NC(=O)[C@H](CCCNC(=N)N)NC(=O)c1ccc(/C=C2\SC(=O)N(CCc3ccccc3)C2=O)cc1)C(N)=O`: the Ki is 1.8 µM in data set [1] and more than 10 µM in [6]. For the same molecule, the inhibition in the data set with Dengue virus [2] was 96.8%; in the data set on West Nile virus, 57.8%; in data set [8] it was 15.3%; in the data set on Dengue virus [15], “Dose-dependent effect”. Besides, in the data set with dengue virus type 2 [4], the concentration for a half-maximal effect (EC50) came out at 37.2 µM. Besides, the Activity entry with Huh-7 [5] is recorded as “Non-toxic”. Besides, the inhibition entry with Dengue virus [14] was “Active”. This molecule also displayed a half-inhibitory concentration (IC50) in data set [7] of 3.5 µM. The Papp in [11] came out at 0.82 ×10⁻⁶ cm/s.

In the case of `CCCC[C@H](NC(=O)[C@H](CCCCN)NC(=O)[C@H](CCCNC(=N)N)NC(=O)c1ccc(/C=C2\SC(=O)N(Cc3ccccc3)C2=O)cc1)C(N)=O`, the Ki in data set [1] was 1.7 µM; in data set [6], more than 10 µM. The inhibition in the data set with Dengue virus [2] was 98.6%; with West Nile virus it was 57.9%; in data set [8] it was 17.3%; with Dengue virus [15], “Dose-dependent effect”. In addition, the concentration giving a half-maximal response (EC50) in the data set on dengue virus type 2 [4] was more than 50 µM. Also, in the data set on Huh-7 [5], the Activity result is “Non-toxic”. Besides, in the data set on Dengue virus [14], the inhibition result was “Active”. The molecule also showed a concentration for half-maximal inhibition (IC50) in [7] of 2.9 µM.

On to `CCCC[C@H](NC(=O)[C@H](CCCCN)NC(=O)[C@H](CCCNC(=N)N)NC(=O)c1ccc(/C=C2\SC(=S)N(Cc3ccc(Cl)cc3)C2=O)cc1)C(N)=O`, for which the Ki in data set [1] was more than 10 µM; in data set [6], 8.6 µM. The inhibition was found to be 100% with Dengue virus [2], 100% in the data set on West Nile virus and 13.3% in data set [8]. Further, the solubility result in data set [3] is recorded as “Insoluble”. In addition, in the data set on dengue virus type 2 [4], the 50% effective concentration (EC50) was 31.5 µM. For the same molecule, the Activity entry was “Non-toxic” in the data set with Huh-7 [5] and “Toxic” with Huh-7 [17]. Also, the inhibition entry in the data set on dengue virus type 2 [13] and with Dengue virus [16] was “Active” each time. Besides, the half-maximal inhibitory concentration (IC50) in data set [7] is more than 10 µM.

(Values after ChEMBL document CHEMBL2440094, “Thiazolidinone-peptide hybrids as dengue virus protease inhibitors with antiviral activity in cell culture” (J Med Chem, 2013).)
